An excerpt weighted towards active compounds, which were near 1.4% of everything screened.
UCH37 DUB inh: blocks the human deubiquitinase UCH37; Q9Y5K5; purified proteasome/UCH37, Ub-AMC cleavage fluorescence; inhibition, % (concentration not given with the values); hit rate 0.33% among 330,000; AID 588478;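 active means mean inhibition over replicate wells above about 20%, limit read from the data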
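Signal – fluorescence, ex 355 nm, em 460 nm · System – Proteasome-bound UCH37 · Input – 0.15 nM proteasome as dispensed · Timing – 30 min preincubation with enzyme, 25 min cleavage at room temperature · Read-out basis – percent inhibition of cleavage signal versus uninhibited and no-proteasome wells · Medium – Tris-HCl pH 7.4 with ATP-MgCl2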
TbMetRS inhib: Trypanosoma brucei MetRS inhibition. purified T. brucei MetRS, ATP depletion, Kinase-Glo luminescence. inhibition, % at 11.9 µM. hit rate 0.4% among 360,000. AID 624268;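 active means inhibition above a per-plate cutoff of the control wells' mean inhibition plus 3 SD, cut at about 5.5% in these data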
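Test system: purified T. brucei MetRS enzyme. Also added: ATP, methionine and E. coli bulk tRNA substrates. Compound: 11.9 µM single point. Schedule: 15 min enzyme-compound preincubation, 2 h reaction, 10 min detection, 25 °C. Signal: luciferase luminescence of residual ATP, Kinase-Glo. Evaluation: percent inhibition versus plate control medians. Controls: DMSO wells, low control.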
ATG4B inhibitor: ATG4B (human) cysteine protease inhibition | Q9Y4P1 | ATG4B cleavage of LC3-PLA2, NBD-HPC fluorescence, 1 h | inhibition, % at 8.33 µM | hit rate 0.51% among 340,000; in the data active means inhibition above about 40%
Rin1 Abl inh: blocks binding of human Rin1 to Abl. P00519+Q13671. TR-FRET Rin1/Abl binding, biochemical. inhibition, % at 7.35 µM. hit rate 0.4% among 360,000. AID 588664; in the data active means inhibition above about 5%, passing the limit was not always enough
TbMetRS confirm: Trypanosoma brucei MetRS inhibition confirmed; shares compounds with TbMetRS inhib; inhibition, % at 11.9 µM; hit rate 93% among 1,400; T. brucei MetRS enzyme, luminescence (ATP depletion); in the data active means inhibition above about 7%
Jurkat cytotox: counter-screen for T. brucei MetRS inhibitors: Jurkat cell cytotoxicity | shares compounds with TbMetRS inhib | Jurkat cells viability, ATP luminescence | inhibition, % at 8.3 µM | hit rate 12% among 1,400 | AID 624413; in the data active means inhibition above about 15%
Tb MetRS inh FP: inhibits T. brucei methionyl tRNA synthetase in orthogonal FP test. hit rate 44% among 1,400. inhibition, % at 11.9 µM. shares compounds with TbMetRS inhib. AID 651607. purified T. brucei MetRS, fluorescence polarization; in the data active means inhibition above about 17%
Hits are given with their value; n = inactive; x = no result given.

SMILES	UCH37 DUB inh	TbMetRS inhib	ATG4B inhibitor	Rin1 Abl inh	TbMetRS confirm	Jurkat cytotox	Tb MetRS inh FP
COc1ccc(C2C3=C(CC(C)(C)CC3=O)Oc3ncn(Cc4ccco4)c(=N)c32)cc1 (stereo not given)	n	n	n	n	x	x	x
O=C(NC(Cc1ccccc1)c1nc2ccccc2[nH]1)c1ccc(Cl)c([N+](=O)[O-])c1 (stereo not given)	n	20	n	n	26	n	n
Cc1cccc(C(CC(=O)NCc2ccco2)c2ccccc2)c1O (stereo not given)	n	n	n	n	x	x	x
Cc1ccc(C)c(NC(=O)CNC(=O)N2CC(=O)Nc3ccccc32)c1	n	n	n	n	x	x	x
O=C1N(Cc2cccc(Cl)c2)C[C@@H]2C[C@@H](c3c[nH]c4ccccc34)N3CCC[C@@]123	n	5.9	n	n	11	n	n
Cc1csc(CNc2ncnc3ccc(-c4ccccc4Cl)cc23)c1	x	6.0	n	n	25	n	20
O=C(COC(=O)c1ccccc1)Nc1ncc([N+](=O)[O-])s1	n	n	n	n	x	x	x
COc1ccc(CN(C(=O)c2ccc(-c3ccccc3)[nH]2)C(C(=O)NC(C)(C)C)c2ccncc2)cc1 (stereo not given)	n	76	n	n	33	n	n
Nc1c(C(=O)c2ccccc2)oc2ccccc12	n	n	n	n	x	x	x
CCn1c(C)cc2c(c1=O)C(c1ccc3c(c1)OCO3)C(C#N)=C(N)O2 (stereo not given)	n	23	n	n	n	n	n
c1ccc(Oc2ccccc2-c2cc(NCCc3cccnc3)n3nccc3n2)cc1	x	n	x	n	x	x	x
CC(C)=CCC/C(C)=C/Cc1c(O)ccc(C(=O)/C=C/c2ccc(O)cc2)c1O	x	n	n	n	x	x	x
O=C(CN(C(=O)c1ccc(Cl)cc1Cl)N1C(=O)C2C3C=CC(C3)C2C1=O)c1ccc(F)cc1 (stereo not given)	n	n	n	n	x	x	x
O=C1CC2(CCN(C(=O)C(=O)c3c[nH]c4ccccc34)CC2)Oc2ccccc21	n	20	n	n	33	n	18
COc1ccccc1C=NOCc1ccc(C#N)cc1	n	x	x	x	x	x	x
O=C(CSc1nc2cc3ccccc3cc2[nH]1)Nc1ccc(F)cc1	n	22	n	n	28	n	23
CC(C)(C)N1C(=O)[C@H]2[C@@H](c3ccc(Br)cc3)N3C(=O)N(c4cccc(Br)c4)C(=O)[C@@]3(Cc3ccccc3)[C@H]2C1=O	n	n	n	n	x	x	x
Cc1cccnc1NC(=O)c1ccc(OCc2c(C)noc2C)cc1	n	n	n	n	x	x	x
S=C(NCCSCc1ccc(Cl)cc1)Nc1ccccc1	n	30	n	n	51	n	50
CC(C)CCNC(=O)C1CCC(CNS(=O)(=O)c2ccc(Cl)cc2)CC1 (stereo not given)	n	n	n	n	x	x	x
Cc1ccc(-c2nc(CC(=O)Nc3cccc(S(=O)(=O)NC4=NCCC4)c3)cs2)cc1	n	n	n	n	x	x	x
Cc1ccc2nc(-c3ccc(SCC(=O)Nc4ccc5c(c4)OCCO5)nc3)[nH]c2c1	n	7.4	n	n	8.6	n	18
CC(C)(C)[C@H]1C=C(C(=O)NCc2nc3ccccc3[nH]2)O[C@@H](OCCCCO)C1	n	57	n	n	97	n	61
Cc1ccc(NC(=O)C[n+]2ccn(C3=C([O-])c4ccccc4C3=O)c2)cc1	n	n	n	n	x	x	x
CSCC[C@H](NC(=O)COc1ccc(Cl)cc1Cl)c1nc2ccccc2[nH]1	n	12	n	n	24	n	n
SMILES	UCH37 DUB inh	TbMetRS inhib	ATG4B inhibitor	Rin1 Abl inh	TbMetRS confirm	Jurkat cytotox	Tb MetRS inh FP
Cc1ccc(Cn2c(=S)[nH]c3ccccc3c2=O)cc1	n	n	n	n	x	x	x
CC1=NN(c2ccc(F)cc2)C(=O)C1C(c1cccc(O)c1)c1c(C)[nH]n(-c2ccc(F)cc2)c1=O (stereo not given)	n	19	n	n	n	n	n
O=C(NCc1nc2ccccc2[nH]1)C1=C[C@@H](C2CCCCC2)C[C@@H](OCCCCO)O1	n	48	n	n	83	n	62
COC(=O)C1=C(N)Oc2cc(C)n(Cc3ccco3)c(=O)c2C1c1cccc(Cl)c1 (stereo not given)	n	52	n	n	n	n	n
O=C(CCCn1c(=S)[nH]c2cc3c(cc2c1=O)OCO3)N1CCN(c2ccccc2)CC1	n	n	n	n	x	x	x
Fc1ccc(F)c(CNc2ncnc3cc(Cl)ccc23)c1	n	7.3	n	n	21	n	n
CCCCCN1C=CC=C/C1=C\C=C(C#N)C#N	n	n	n	n	x	x	x
CCc1ccccc1NC(=O)CC(=O)Nc1ccccc1CC	n	n	n	n	x	x	x
N#CC1=C(N)Oc2cc(N)ccc2C1c1cc(Br)cs1 (stereo not given)	n	43	n	n	n	56	n
O=C(Nc1ccccc1Oc1cccnc1)C1CCCN(Cc2cccc(Cl)c2)C1 (stereo not given)	x	n	n	n	x	x	x
COC(=O)c1sc(-c2ccc(Cl)cc2)cc1NC(=O)COCC(=O)O	n	38	n	n	37	n	25
Cc1ccc(NC(=O)CNc2cc(S(=O)(=O)N3CCOCC3)ccc2NCC2CCCO2)cc1F (stereo not given)	n	15	n	n	21	n	n
Cc1ccc2c(c1)CCCN2CC(=O)Nc1cccc(S(=O)(=O)N2CCCC2)c1	n	n	n	n	x	x	x
O=C1c2ccccc2C(c2nc3ccccc3[nH]2)N1c1ccccn1 (stereo not given)	x	6.9	x	n	14	n	n
Cc1nn(CC(=O)NCCCc2ccccc2)c(=O)c2cccn12	n	n	n	n	x	x	x
NS(=O)(=O)c1cccc(NC(=O)CSc2nc3ccc(Cl)cc3[nH]2)c1	n	8.1	n	n	16	n	n
O=C(CCSc1ccc(Br)cc1)Nc1cccnc1	n	6.4	n	n	11	n	n
CC(=O)c1nc(N2C(=O)CC(Cc3cc(C)cc(C)c3)C2=O)sc1C (stereo not given)	n	n	n	n	x	x	x
Clc1ccccc1-c1ccc2ncnc(NCc3cccs3)c2c1	x	n	n	n	x	x	x
CCOc1cc(/C=C2\SC(N)=NC2=O)ccc1O	n	n	n	n	x	x	x
CCCCCOC(=O)c1c(N)n(CCOC)c2nc3ccccc3nc12	n	n	n	n	x	x	x
CC1(C(=O)NCC2CC2)CCN1C(=O)C1(c2ccccc2)CC1 (stereo not given)	x	n	x	n	x	x	x
Nc1c(Cl)ncnc1Nc1ccc(C(=O)O)cc1	x	46	n	n	74	n	46
Cc1[nH]c2ccccc2c1C(=O)C(=O)N1CCN(C(=O)c2ccco2)CC1	n	6.4	n	n	11	n	n
COc1ccc(NC2=C3CCCC=C3N(c3ccc(OC)cc3)C2=O)cc1	n	n	n	n	x	x	x
O=C(c1cccnc1)N1CCN(c2ccc([N+](=O)[O-])cc2Cl)CC1	n	5.8	n	n	17	n	n

Bioassay records from PubChem BioAssay.
